The values that follow come from ChEMBL document CHEMBL3124872, “Discovery and early development of TMC647055, a non-nucleoside inhibitor of the hepatitis C virus NS5B polymerase” (J Med Chem, 2014).

Activity calls are given as the source filed them. No cut-off for these calls is given here. A value given as a limit tells only on which side of the number the result lay.

One data set deals with Homo sapiens. The data set is described as follows: Toxicity in human assessed as effect on food consumption at 300 to 1250 mg, po bid for 5 days followed by morning dose on day 6. In kind it is organism-based. As to conditions: in vivo, 120 h. In short, it runs like this:
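Healthy volunteers given oral b.i.d. doses of 300, 1000 or 1250 mg for 5 days plus a morning dose on day 6, in hydroxypropyl-β-cyclodextrin vehicle; adverse events, laboratory parameters, vital signs, food consumption, appetite, ECG and plasma 4-β-hydroxycholesterol (CYP3A4 induction marker) monitored.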

Data set [1] concerns Hepatitis C virus. The data set is described as follows: Antiviral activity against Hepatitis C virus genotype 1b infected in human HuH7 assessed as rebound of replicon RNA at 3.75 uM preincubated for 2 weeks followed by 3 week rebound phase by RT-PCR analysis. Format: functional, organism-based. As to conditions: Hepacivirus hominis, Huh-7. The method, boiled down: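 Clearance-and-rebound test in Huh7-Luc genotype 1b replicon cells. Cells were incubated with inhibitor (3.75 μM alone) for 14 days, then held for a 3-week rebound phase without inhibitor. Replicon RNA was followed for clearance and rebound.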
For orientation: Replicon systems follow genome replication, usually without infectious particles.

The subject of data set [2] is Hepatitis C virus. The data set is described as follows: Antiviral activity against Hepatitis C virus harboring […] R155K mutant infected in human HuH7 by luciferase reporter gene assay. In kind it is functional, organism-based. The following applies: Hepacivirus hominis; Huh-7. On the technique in general: In a reporter assay the amount or activity of a reporter protein is the signal.

The test system of data set [3] is Hepatitis C virus. The data set can be described thus: Antiviral activity against Hepatitis C virus genotype 1a infected in human HuH7 by transient replicon assay. The following applies: subtype 1a, Huh-7. Format: functional, organism-based, Hepacivirus hominis. In short, it runs like this: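 Transient replicon assay using chimeric replicons whose NS5B region is derived from patient isolates of the stated genotype.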

The nature of data set [4]: Binding affinity to Hepatitis C virus genotype 3a NS5B by surface plasmon resonance analysis. Details: species or system Hepatitis C virus subtype 3a. The method, boiled down:
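Surface plasmon resonance binding to NS5B polymerase of the stated genotype; association and dissociation rate constants measured, from which Kd and residence half-life were derived; median Kd reported.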

Data set [5] can be described thus: Cytotoxicity against human HepG2 cells after 3 days by resazurin-based fluorescence analysis. Format: cell-based. In general terms: Alamar Blue is a resazurin reagent that responds to reducing activity.
Data set [6] is described as follows: Cytotoxicity against human MT4 cells. Format: cell-based.
Data set [7] can be described thus: Toxicity in rat after 5 days. As to conditions: in vivo. In kind it is organism-based.
A further data set has as its system Rattus norvegicus. The data set can be described thus: Toxicity in rat assessed as decrease in body weight at 1000 mg/kg/day after 5 days. In kind it is organism-based. The following applies: in vivo, 120 h.
For data set [8], the system named is Hepatitis C virus. The data set is described as follows: Antiviral activity against Hepatitis C virus genotype 1b infected in human assessed as reduction in plasma HCV RNA level administered for 10 days measured on day 11. Format: functional, organism-based. The following applies: Hepacivirus hominis. The method, boiled down:
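HCV genotype 1a- and 1b-infected patients received oral 1000 mg b.i.d. together with an NS3/4A protease inhibitor at 150 mg q.d. for 10 days. The read-out was the median decrease in plasma HCV RNA (log10 IU/mL) at day 11.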

For the molecule `COc1ccc2c(c1)C=C1Cn3c-2c(C2CCCCC2)c2ccc(cc23)C(=O)NS(=O)(=O)N(C)CCOCCN(C)C1=O` [TMC-647055], the results for the Activity entry in the data set with Homo sapiens and in the data set on Rattus norvegicus were “Non-toxic” and “Toxic”, respectively. The outcome with Hepatitis C virus [1] was inactive. The result with Hepatitis C virus [2] and in the data set with Hepatitis C virus [8] was Active. In the data set with Hepatitis C virus [3], the EC50 – broadly, the midpoint of the concentration-response curve – was found to be 48 nM. Further, binding in data set [4] was characterised by a dissociation constant (Kd) of 6.1 nM. The 50% cytotoxic concentration (CC50) (as a rule, the concentration giving 50% cytotoxicity) at 72 h in [5] is above 50 µM. The molecule further yielded a CC50 in [6] of 28.9 µM. Further, in data set [7], the NOAEL (usually the highest tested level that showed no adverse finding) at 120 h is at most 1000 mg/kg/day.
